Test results published in PMC12034913 (Journal of Clinical Pharmacology, 2024).

What was measured:
[1] = Open-label drug–drug interaction study: dasatinib plasma pharmacokinetics; format: in vivo, human
Procedure, shortened: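 Healthy fasted volunteers (N = 18). Test compound given as a 100 mg IR tablet orally with ~240 mL water on day 1 alone and on day 6 after 40 mg delayed-release PPI QD on evenings of days 2–5. Fasted ≥10 h before and 4 h after dose. K2EDTA plasma was analysed by LC-MS/MS (LLOQ 0.75 ng/mL). PK was non-compartmental, with day 6/day 1 geometric mean ratios and 90% CI from ANOVA on ln-values.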

[2] = proposed threshold; cited from earlier work
[3] = cited from earlier work
[4] = omeprazole 40 mg at steady state, 10 h before crystalline dasatinib 100 mg

- extrapolated area in the plasma concentration–time profile (mean ± SD) ([1]; crystalline dasatinib formulation administered alone): 2.7%
- reduction in dasatinib plasma exposure ([1]; dosing interval of 10 h between PPI and crystalline dasatinib): ~90%
- AUC(0-t) ([1]; human, plasma, oral, 100 mg): 735 ng·h/mL
- Cmax ([1]; human, plasma, oral, 100 mg): 195 ng/mL
- AUC(0-t) ([1]; human, plasma, po, 100 mg): 798 ± 274 ng·h/mL
- Cmax ([1]; human, plasma, po, 100 mg): 225 ± 105 ng/mL
- half-life ([1]; human, plasma, po, 100 mg): 5.7 ± 1.5 h
- mean reduction of Cmax by omeprazole comedication [1, 4]: 96%
- reduction of AUC0-24 by omeprazole comedication [1, 4]: 89%
- reduction of GI absorption and bioavailability ([1]; omeprazole at steady state dosed in the evening 10 h prior to crystalline dasatinib): about 90%
- Cmax ratio Test/Control (geometric means) ([1]; test = with omeprazole, control = crystalline dasatinib alone, 90% CI 2.73-4.96): 3.7%
- AUC0-24 ratio Test/Control (geometric means) ([1]; test = with omeprazole, control = crystalline dasatinib alone, 90% CI 9.13-14.59): 11.5%
SMILES: Cc1nc(Nc2ncc(C(=O)Nc3c(C)cccc3Cl)s2)cc(N2CCN(CCO)CC2)n1 [Crystalline Dasatinib, dasatinib]
- Cmax threshold for achieving MMR [2]: 69.2 ng/mL
- effect on dasatinib plasma exposure ([3]; antacid administered 2 h prior to crystalline dasatinib): unaffected
- reduction in absorption and bioavailability of dasatinib with PPIs ([3]; experimental setting controlled for gastric pH above 4): ≤ 80%
